Data taken from article PMC9975087 (Cell, 2023).

Columns and labels:
[1] = target: T1, Acb2 (Pseudomonas phage PaMx33, UniProt A0A1C8HPQ3); experiment: Isothermal titration calorimetry; assay type: binding
[2] = target: CapV (Pseudomonas aeruginosa, UniProt P0DX85); experiment: Fluorogenic biochemical assay for CapV phospholipase activity; design: species or system P. aeruginosa BWHPSA011 (Pa011); conditions: 3’,3’-cGAMP 0.025-0.8 μM, other cyclic dinucleotides 0.8 μM
[3] = target: T1, Acb2; experiment: HPLC assay of cyclic dinucleotide sequestering by Acb2; assay type: binding; conditions: 40 μM Acb2 pre-incubated with 4 μM cyclic dinucleotide
[4] = target: T1, Acb2; experiment: Native-PAGE assay of Acb2 with cyclic dinucleotides; assay type: binding; conditions: Acb2 14.3 μM, cyclic dinucleotide 1.8-7.2 μM
In short: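 Purified Acb2 (14.3 μM) preincubated 10 min at 18°C with cyclic dinucleotide at 1.8, 3.6 or 7.2 μM. Mixtures resolved on 5% native polyacrylamide gels and stained with Coomassie blue.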

[5] = system: Acb2 homolog from E. coli phage T4 (gene vs.4); conditions: cited from earlier work
[6] = target: Acb2 Y11A (Pseudomonas phage PaMx33, UniProt A0A1C8HPQ3, Y11A); experiment: ITC / native PAGE binding of 3’,3’-cGAMP to Acb2 Y11A mutant; conditions: ITC and native PAGE
[7] = target: Acb2 K26A (Pseudomonas phage PaMx33, UniProt A0A1C8HPQ3, K26A); experiment: ITC / native PAGE binding of 3’,3’-cGAMP to Acb2 K26A mutant; conditions: ITC and native PAGE
[8] = target: the molecule itself; experiment: crystal structure
[9] = system: Pa011 CBASS immunity; experiment: Plaque assays with PaMx41 phage on Pa011 WT; assay type: cell-based, Pseudomonas aeruginosa; conditions: variant overexpressed in Pa011 WT, in the presence of CBASS
In short: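 gp24 variants expressed episomally from arabinose-inducible, gentamicin-selected pHERD30T in Pa011 WT and ΔCBASS. Overnight culture (150 μl) mixed with top agar on LB agar. Phage lysate 10-fold serially diluted and spotted (2 μl) onto the solidified top agar; plates incubated at 37°C and titre read from plaques.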

[10] = target: T2, CapV (Pseudomonas aeruginosa, UniProt P0DX85); experiment: Fluorogenic biochemical assay for CapV phospholipase activity; design: species or system P. aeruginosa BWHPSA011 (Pa011); conditions: Acb2 or mutant 32 μM preincubated with 0.8 μM 3’,3’-cGAMP for 10 minutes
T2 sequence (P0DX85 whole entry, looked up): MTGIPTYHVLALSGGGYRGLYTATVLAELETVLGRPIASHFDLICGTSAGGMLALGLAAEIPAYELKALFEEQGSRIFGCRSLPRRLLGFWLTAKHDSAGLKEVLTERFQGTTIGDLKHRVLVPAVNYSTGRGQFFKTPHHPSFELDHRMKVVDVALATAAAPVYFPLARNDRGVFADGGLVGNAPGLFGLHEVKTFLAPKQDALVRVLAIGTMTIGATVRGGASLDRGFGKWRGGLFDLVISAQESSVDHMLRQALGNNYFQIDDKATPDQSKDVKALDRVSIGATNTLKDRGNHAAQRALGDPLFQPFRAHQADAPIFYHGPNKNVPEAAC

[11] = target: T3, CdnA-Cap2 complex (Pseudomonas aeruginosa, UniProt P0DX86+P0DX87, C105A/C479A); experiment: Gel filtration assay of Acb2 with CdnA-Cap2 complex; assay type: binding, P. aeruginosa BWHPSA011 (Pa011); conditions: molar ratio 5:1
T3 sequence (P0DX86 1-380): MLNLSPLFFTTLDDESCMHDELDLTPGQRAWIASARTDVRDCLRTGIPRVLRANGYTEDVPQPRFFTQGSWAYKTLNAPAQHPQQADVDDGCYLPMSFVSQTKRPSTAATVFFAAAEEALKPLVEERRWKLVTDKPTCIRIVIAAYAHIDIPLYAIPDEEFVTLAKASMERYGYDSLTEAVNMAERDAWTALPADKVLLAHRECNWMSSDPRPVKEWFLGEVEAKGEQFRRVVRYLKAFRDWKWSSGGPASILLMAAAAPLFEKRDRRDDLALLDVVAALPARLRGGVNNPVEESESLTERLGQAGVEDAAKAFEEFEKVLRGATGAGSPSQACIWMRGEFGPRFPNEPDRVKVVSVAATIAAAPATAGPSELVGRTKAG
T3 sequence (P0DX87 1-543 C105A/C479A): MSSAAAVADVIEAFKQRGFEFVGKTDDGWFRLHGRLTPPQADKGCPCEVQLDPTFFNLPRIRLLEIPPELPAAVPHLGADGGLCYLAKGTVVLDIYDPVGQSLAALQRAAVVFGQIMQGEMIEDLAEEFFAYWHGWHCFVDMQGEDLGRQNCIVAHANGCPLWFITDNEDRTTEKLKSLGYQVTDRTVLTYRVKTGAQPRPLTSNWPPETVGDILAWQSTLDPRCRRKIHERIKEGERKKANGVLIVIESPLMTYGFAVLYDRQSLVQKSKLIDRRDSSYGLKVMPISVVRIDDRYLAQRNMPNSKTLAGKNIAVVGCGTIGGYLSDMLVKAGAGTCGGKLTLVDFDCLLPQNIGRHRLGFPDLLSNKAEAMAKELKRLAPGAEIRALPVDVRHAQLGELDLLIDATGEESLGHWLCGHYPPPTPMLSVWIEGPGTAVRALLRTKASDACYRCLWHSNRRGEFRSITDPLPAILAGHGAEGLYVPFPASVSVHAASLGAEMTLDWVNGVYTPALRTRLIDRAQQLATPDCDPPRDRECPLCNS
In short: (§1)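 Acb2 (E. coli BL21(DE3), 0.2 mM IPTG at OD600 0.8, 18°C 12 h; Ni-NTA, tag removed with Ulp1, Superdex-200) incubated with His-tagged partner protein at 5:1 molar ratio overnight on ice. Gel filtration was on Superdex-200 increase 10/300 GL in 10 mM Tris–HCl pH 8.0, 200 mM NaCl, 5 mM DTT at 0.5 mL/min. Fractions were analysed by SDS-PAGE with Coomassie staining.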

[12] = target: T4, Cap2 (Pseudomonas aeruginosa, UniProt P0DX87); experiment: Gel filtration assay of Acb2 with Cap2; assay type: binding, P. aeruginosa BWHPSA011 (Pa011); conditions: molar ratio 5:1
T4 sequence (P0DX87 1-543): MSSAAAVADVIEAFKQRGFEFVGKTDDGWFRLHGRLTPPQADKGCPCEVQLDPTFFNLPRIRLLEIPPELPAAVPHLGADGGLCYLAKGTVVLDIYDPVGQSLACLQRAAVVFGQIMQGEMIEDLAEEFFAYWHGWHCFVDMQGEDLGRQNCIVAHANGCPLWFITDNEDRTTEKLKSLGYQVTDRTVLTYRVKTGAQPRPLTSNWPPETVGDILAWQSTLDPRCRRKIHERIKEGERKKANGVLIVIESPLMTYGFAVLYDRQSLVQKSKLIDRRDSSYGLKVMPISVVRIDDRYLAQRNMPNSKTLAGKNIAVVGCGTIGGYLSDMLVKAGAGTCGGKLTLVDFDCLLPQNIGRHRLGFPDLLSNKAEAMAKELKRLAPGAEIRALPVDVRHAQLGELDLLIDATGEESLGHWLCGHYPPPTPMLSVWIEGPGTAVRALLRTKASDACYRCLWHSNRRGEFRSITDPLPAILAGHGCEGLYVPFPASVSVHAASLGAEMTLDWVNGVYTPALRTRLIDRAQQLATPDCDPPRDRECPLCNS
In short: as §1

[13] = target: T5, CdnA (Pseudomonas aeruginosa, UniProt P0DX86); experiment: Gel filtration assay of Acb2 with CdnA; assay type: binding, P. aeruginosa BWHPSA011 (Pa011); conditions: molar ratio 5:1
T5 sequence (P0DX86 1-380): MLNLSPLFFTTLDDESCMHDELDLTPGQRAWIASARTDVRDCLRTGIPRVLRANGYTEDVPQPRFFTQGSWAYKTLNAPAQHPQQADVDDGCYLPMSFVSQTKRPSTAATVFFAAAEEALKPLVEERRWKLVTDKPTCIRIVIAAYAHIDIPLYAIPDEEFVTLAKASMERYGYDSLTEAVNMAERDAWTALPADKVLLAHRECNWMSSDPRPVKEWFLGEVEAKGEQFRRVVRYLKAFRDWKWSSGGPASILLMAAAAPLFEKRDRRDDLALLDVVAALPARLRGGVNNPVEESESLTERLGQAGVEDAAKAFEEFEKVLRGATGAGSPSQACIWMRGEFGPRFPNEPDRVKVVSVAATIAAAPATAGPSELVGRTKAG
In short: as §1

[14] = target: T2, CapV; experiment: Gel filtration assay of Acb2 with CapV; assay type: binding, P. aeruginosa BWHPSA011 (Pa011); conditions: molar ratio 5:1
In short: as §1

[15] = system: 3’,3’-cGAMP levels in phage-infected Pa011 cells; experiment: Intracellular 3’,3’-cGAMP measurements by ELISA in phage-infected Pa011 cells; assay type: cell-based, Pseudomonas aeruginosa; conditions: overexpression in phage-infected Pa011 WT cells

Acb2 K26A, sequence (A0A1C8HPQ3 whole entry K26A): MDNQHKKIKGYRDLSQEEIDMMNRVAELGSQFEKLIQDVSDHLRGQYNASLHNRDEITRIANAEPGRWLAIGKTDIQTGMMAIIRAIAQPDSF
Acb2 Y11A, sequence (A0A1C8HPQ3 whole entry Y11A): as the sequence (A0A1C8HPQ3 whole entry K26A) above, with Y11A, A26K counted along it

Molecule: Nc1nc2c(ncn2[C@@H]2O[C@@H]3COP(=O)(O)O[C@H]4[C@@H](O)[C@H](n5ccc(=O)[nH]c5=O)O[C@@H]4COP(=O)(O)O[C@H]3[C@H]2O)c(=O)[nH]1 [3’,3’-c-UMP-GMP]
- Kd [1]: ~524 nM

Molecule: Nc1nc2c(ncn2[C@@H]2O[C@@H]3COP(=O)(O)O[C@H]4[C@@H](O)[C@H](n5cnc6c(N)ncnc65)O[C@@H]4COP(=O)(O)O[C@H]3[C@H]2O)c(=O)[nH]1 [3’,3’-cGAMP]
- activation of CapV phospholipase activity [2]: activated
- Kd [1]: ~87 nM
- sequestering of cyclic dinucleotide by Acb2 (HPLC) [3]: depletes detectable
- shift of purified Acb2 protein in native gel [4]: significant shift
- Kd [5]: ~30 nM
- binding of 3’,3’-cGAMP to Acb2 Y11A in vitro [6]: abolished
- binding of 3’,3’-cGAMP to Acb2 K26A in vitro [7]: abolished

Molecule: Nc1ncnc2c1ncn2[C@@H]1O[C@@H]2COP(=O)(O)O[C@H]3[C@@H](O)[C@H](n4cnc5c(N)ncnc54)O[C@@H]3COP(=O)(O)O[C@H]2[C@H]1O [c-di-AMP]
- Kd [1]: ~66 nM
- sequestering of cyclic dinucleotide by Acb2 (HPLC) [3]: sequester

Molecule: Nc1nc2c(ncn2[C@@H]2O[C@@H]3COP(=O)(O)O[C@H]4[C@@H](O)[C@H](n5cnc6c(=O)[nH]c(N)nc65)O[C@@H]4COP(=O)(O)O[C@H]3[C@H]2O)c(=O)[nH]1 [c-di-GMP]
- sequestering of cyclic dinucleotide by Acb2 (HPLC) [3]: very weak sequestering effect

Molecule: O=c1ccn([C@@H]2O[C@@H]3COP(=O)(O)O[C@H]4[C@@H](O)[C@H](n5ccc(=O)[nH]c5=O)O[C@@H]4COP(=O)(O)O[C@H]3[C@H]2O)c(=O)[nH]1 [3’,3’-c-di-UMP]
- Kd [1]: ~99 nM

Molecule: Nc1ncnc2c1ncn2[C@@H]1O[C@@H]2COP(=O)(O)O[C@H]3[C@@H](O)[C@H](n4ccc(=O)[nH]c4=O)O[C@@H]3COP(=O)(O)O[C@H]2[C@H]1O [3’,3’-c-UMP-AMP]
- Kd [1]: ~97 nM

B1: Acb2 (anti-CBASS 2) from phage PaMx33 (natural protein, Pseudomonas aeruginosa phage PaMx33, UniProt A0A1C8HPQ3 1-93, looked up)
chain: MDNQHKKIKGYRDLSQEEIDMMNRVKELGSQFEKLIQDVSDHLRGQYNASLHNRDEITRIANAEPGRWLAIGKTDIQTGMMAIIRAIAQPDSF
- stoichiometry N [8]: 6

B2: long gp24: 94 a.a. version of PaMx41 gp24 (orf24 X37Q), named Acb2 hereafter (protein)
chain: MDNQHKKIKGYRDLSQEEIDMMNRVKELGSQFEKLIQDVSDHLRGQYNASLHNRDEITRIANAEPGRWLAIGKTDIQTGMMAIIRAIAQPDSF
modifications: left off: His6-SUMO, end not stated, cleaved
- increase of PaMx41 WT phage titer [9]: ≥ 4 orders of magnitude

B3: Acb2: phage anti-CBASS protein 2, purified from the naturally CBASS-resistant PaMx33 phage; hexameric cyclic dinucleotide sponge (protein)
chain: MDNQHKKIKGYRDLSQEEIDMMNRVKELGSQFEKLIQDVSDHLRGQYNASLHNRDEITRIANAEPGRWLAIGKTDIQTGMMAIIRAIAQPDSF
modifications: left off: His6-SUMO, end not stated, cleaved
- effect on 3’,3’-cGAMP-activated CapV activity [10]: abrogated
- binding of Acb2 to the CdnA-Cap2 complex [11]: did not bind
- binding of Acb2 to purified Cap2 [12]: did not bind
- binding of Acb2 to purified CdnA [13]: did not bind
- binding of Acb2 to purified CapV [14]: did not bind
- effect on detectable 3’,3’-cGAMP levels [15]: reduced
